According to ChEMBL document CHEMBL4052828, “Discovery of 4-((7H-Pyrrolo[2,3-d]pyrimidin-4-yl)amino)-N-(4-((4-methylpiperazin-1-yl)methyl)phenyl)-1H-pyrazole-3-carboxamide (FN-1501), an FLT3- and CDK-Kinase Inhibitor with Potentially High Efficiency against Acute Myelocytic Leukemia” (J Med Chem, 2018):

What was measured:
[1] = target: T1, Receptor-type tyrosine-protein kinase FLT3 (Homo sapiens, UniProt P36888); assay: Inhibition of human FLT3 using EAIYAAPFAKKK as substrate preincubated for 20 mins followed by [gamma-33P]-ATP addition measure after 120 mins by filter binding method
T1 sequence (P36888 whole entry): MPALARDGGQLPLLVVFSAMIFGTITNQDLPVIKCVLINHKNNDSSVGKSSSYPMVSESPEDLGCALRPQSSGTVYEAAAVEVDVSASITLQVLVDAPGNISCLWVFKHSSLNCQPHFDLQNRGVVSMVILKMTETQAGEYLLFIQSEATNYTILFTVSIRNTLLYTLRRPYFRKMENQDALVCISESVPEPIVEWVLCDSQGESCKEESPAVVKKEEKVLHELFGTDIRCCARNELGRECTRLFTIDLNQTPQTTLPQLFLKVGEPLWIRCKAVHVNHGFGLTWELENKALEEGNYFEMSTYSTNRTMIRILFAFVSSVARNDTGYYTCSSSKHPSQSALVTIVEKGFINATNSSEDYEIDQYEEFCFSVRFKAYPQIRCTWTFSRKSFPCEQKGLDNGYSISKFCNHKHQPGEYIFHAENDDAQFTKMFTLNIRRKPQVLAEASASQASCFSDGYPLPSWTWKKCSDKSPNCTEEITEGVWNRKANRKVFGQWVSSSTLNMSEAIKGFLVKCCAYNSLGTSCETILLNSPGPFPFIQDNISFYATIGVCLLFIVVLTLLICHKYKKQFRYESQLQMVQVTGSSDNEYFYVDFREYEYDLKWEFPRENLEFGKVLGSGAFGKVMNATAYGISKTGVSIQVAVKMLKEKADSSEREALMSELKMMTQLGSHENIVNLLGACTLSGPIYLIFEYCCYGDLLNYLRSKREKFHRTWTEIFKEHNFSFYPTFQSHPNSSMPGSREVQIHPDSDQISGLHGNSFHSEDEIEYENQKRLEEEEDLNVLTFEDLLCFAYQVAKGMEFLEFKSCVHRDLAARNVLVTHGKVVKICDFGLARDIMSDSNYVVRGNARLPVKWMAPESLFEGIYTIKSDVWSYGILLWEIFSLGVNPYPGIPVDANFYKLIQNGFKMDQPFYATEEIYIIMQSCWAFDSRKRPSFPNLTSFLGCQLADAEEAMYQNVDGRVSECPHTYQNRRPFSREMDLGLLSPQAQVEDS
Procedure, shortened: (§1)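 Compound preincubated with kinase 20 min at room temperature. Filter-binding read-out, curve-fitted IC50; mean ± SD of three independent experiments.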

[2] = target: CDK2/Cyclin A1 (Homo sapiens, UniProt P24941); assay: Inhibition of human CDK2/Cyclin A1 using histone H1 as substrate preincubated for 20 mins followed by [gamma-33P]-ATP addition measure after 120 mins by filter binding method; type: protein-complex assay; procedure, shortened: as §1
[3] = system: MV4-11; assay: Growth inhibition of human MV4-11 cells at 1 uM after 72 hrs by CellTiter-Glo assay relative to control; type: functional; details: MV4-11, 72 h, read-out: GI
[4] = target: CDK2/Cyclin A1 (Homo sapiens) (UniProt P24941+P78396); assay: Inhibition of human CDK2/Cyclin A1 assessed as residual activity at 0.123 uM using histone H1 as substrate preincubated for 20 mins followed by [gamma-33P]-ATP addition measure after 120 mins by filter binding method relative to control; type: protein-complex assay
[5] = target: Receptor-type tyrosine-protein kinase FLT3 (Homo sapiens) (UniProt P36888); assay: Inhibition of human FLT3 assessed as residual activity at 0.123 uM using EAIYAAPFAKKK as substrate preincubated for 20 mins followed by [gamma-33P]-ATP addition measure after 120 mins by filter binding method relative to control
[6] = Lipophilicity, log P of the compound; type: physicochemical; details: octanol/water
[7] = system: MV4-11; assay: Growth inhibition of human MV4-11 cells after 72 hrs by CellTiter-Glo assay; type: functional, cell-based; details: MV4-11, 72 h
Procedure, shortened: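 MV4-11 cells grown in IMDM with 10% FBS, 2% L-glutamine and 1% pen/strep at 37 °C, 5% CO2. Seeded at 10000 cells/well and exposed to compound at various concentrations for 72 h. Viability read by CellTiter-Glo luminescence.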

[8] = Terminal half life in rat liver microsomes by LC-MS/MS analysis; type: ADME, microsome; details: read-out: beta t1/2 (converted)
Procedure, shortened: (§2)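 Metabolic stability measured by incubating compound in human, rat, mouse, dog and monkey liver microsomes. Terminal t1/2 determined.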

[9] = Terminal half life in human liver microsomes by LC-MS/MS analysis; type: ADME, microsome; details: read-out: beta t1/2 (converted); procedure, shortened: as §2
[10] = Intrinsic clearance in dog liver microsomes by LC-MS/MS analysis; type: ADME, Canis lupus familiaris, microsome; details: read-out: CLH
[11] = Intrinsic clearance in rat liver microsomes by LC-MS/MS analysis; type: ADME, microsome; details: read-out: CLH
[12] = Terminal half life in cynomolgus monkey liver microsomes by LC-MS/MS analysis; type: ADME, Macaca fascicularis, microsome; details: read-out: beta t1/2 (converted); procedure, shortened: as §2
[13] = system: NCI-H82; assay: Growth inhibition of human NCI-H82 cells after 72 hrs by CellTiter-Glo assay; type: functional; details: NCI-H82, 72 h
[14] = system: MGC-803; assay: Growth inhibition of human MGC803 cells after 72 hrs by CellTiter-Glo assay; type: functional; details: MGC-803, 72 h
[15] = Terminal half life in dog liver microsomes by LC-MS/MS analysis; type: ADME, Canis lupus familiaris, microsome; details: read-out: beta t1/2 (converted); procedure, shortened: as §2
[16] = system: RS4-11; assay: Growth inhibition of human RS4:11 cells after 72 hrs by CellTiter-Glo assay; type: functional; details: RS4-11, 72 h
[17] = target: Cyclin-dependent kinase 4/cyclin D1 (Homo sapiens, UniProt P11802); assay: Inhibition of human CDK4/Cyclin D1 using RB protein as substrate preincubated for 20 mins followed by [gamma-33P]-ATP addition measure after 120 mins by filter binding method; type: protein-complex assay
Chain of Cyclin-dependent kinase 4/cyclin D1 (P11802 whole entry): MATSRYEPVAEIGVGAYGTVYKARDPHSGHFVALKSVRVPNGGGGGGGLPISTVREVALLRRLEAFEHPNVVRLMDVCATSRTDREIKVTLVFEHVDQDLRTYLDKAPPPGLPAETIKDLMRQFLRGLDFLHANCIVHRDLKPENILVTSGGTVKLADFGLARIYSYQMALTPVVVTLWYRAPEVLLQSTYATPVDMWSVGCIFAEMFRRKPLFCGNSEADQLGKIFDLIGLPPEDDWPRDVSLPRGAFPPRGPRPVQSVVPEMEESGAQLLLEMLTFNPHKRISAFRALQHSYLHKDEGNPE
Chain of Cyclin-dependent kinase 4/cyclin D1 (P24385 whole entry, further chain): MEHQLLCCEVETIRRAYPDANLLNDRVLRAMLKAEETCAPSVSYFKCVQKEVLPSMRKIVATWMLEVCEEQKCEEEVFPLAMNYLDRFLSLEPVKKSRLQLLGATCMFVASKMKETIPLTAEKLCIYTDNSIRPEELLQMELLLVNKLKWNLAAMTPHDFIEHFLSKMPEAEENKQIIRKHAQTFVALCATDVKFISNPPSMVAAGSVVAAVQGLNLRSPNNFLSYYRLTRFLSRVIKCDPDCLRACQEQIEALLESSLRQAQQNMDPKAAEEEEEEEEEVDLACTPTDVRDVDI
Procedure, shortened: (§3)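 Compound preincubated with kinase 20 min at room temperature. Reaction started with 10 μM [γ-33P]ATP and run 120 min at 25°C. Filter-binding read-out, curve-fitted IC50; mean ± SD of three independent experiments.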

[18] = target: CDK6/cyclin D1 (Homo sapiens, UniProt Q00534); assay: Inhibition of human CDK6/Cyclin D1 using RB protein as substrate preincubated for 20 mins followed by [gamma-33P]-ATP addition measure after 120 mins by filter binding method; type: protein-complex assay; procedure, shortened: as §3
Chain of CDK6/cyclin D1 (P24385 whole entry): as the sequence (P24385 whole entry, further chain) above
Chain of CDK6/cyclin D1 (Q00534 whole entry): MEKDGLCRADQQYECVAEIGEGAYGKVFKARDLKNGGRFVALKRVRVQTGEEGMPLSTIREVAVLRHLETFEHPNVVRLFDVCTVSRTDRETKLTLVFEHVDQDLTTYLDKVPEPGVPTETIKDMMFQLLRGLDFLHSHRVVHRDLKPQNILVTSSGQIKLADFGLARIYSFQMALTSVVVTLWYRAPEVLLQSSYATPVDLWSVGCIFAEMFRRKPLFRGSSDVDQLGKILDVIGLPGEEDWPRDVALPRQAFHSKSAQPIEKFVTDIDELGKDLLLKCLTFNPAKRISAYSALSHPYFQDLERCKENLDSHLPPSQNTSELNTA

[19] = system: HCT-116; assay: Growth inhibition of human HCT116 cells after 72 hrs by CellTiter-Glo assay; type: functional; details: HCT-116, 72 h
[20] = Intrinsic clearance in human liver microsomes by LC-MS/MS analysis; type: ADME, microsome; details: read-out: CLH
[21] = Terminal half life in mouse liver microsomes by LC-MS/MS analysis; type: ADME, microsome; details: read-out: beta t1/2 (converted); procedure, shortened: as §2
[22] = system: MCF7; assay: Growth inhibition of human MCF7 cells after 72 hrs by CellTiter-Glo assay; type: functional; details: MCF7, 72 h
[23] = Intrinsic clearance in mouse liver microsomes by LC-MS/MS analysis; type: ADME, microsome; details: read-out: CLH
[24] = Intrinsic clearance in cynomolgus monkey liver microsomes by LC-MS/MS analysis; type: ADME, Macaca fascicularis, microsome; details: read-out: CLH

IC50 [1] [nM]	IC50 [2] [nM]	IC50 [7] [nM]	Structure (SMILES)	inhibition of growth at 1 µM [3] [%]	other results
0.576	1.9	–	Cc1sc2ncnc(Nc3c[nH]nc3C(=O)Nc3ccc(CN4CCN(C)CC4)cc3)c2c1C	–	–
0.34	2.08	19	O=C(Nc1ccc(CN2CCNCC2)cc1)c1n[nH]cc1Nc1ncnc2sccc12	–	logP [6]: 2.65
6.15	11.6	35	O=C(Nc1ccc(CN2CCOCC2)cc1)c1n[nH]cc1Nc1ncnc2ccsc12	–	–
0.101	1.87	–	CCc1cc2c(Nc3c[nH]nc3C(=O)Nc3ccc(CN4CCN(C)CC4)cc3)ncnc2s1	–	–
0.623	3.36	–	O=C(Nc1ccc(CN2CCOCC2)cc1)c1n[nH]cc1Nc1ncnc2sccc12	98.5	half-life [8]: 7.08 min; half-life [9]: 8.28 min; CLint scaled [10]: 1330 mL/min/kg; CLint scaled [11]: 352 mL/min/kg; half-life [12]: 10.9 min; GI50 [13]: 290 nM; GI50 [14]: 210 nM; half-life [15]: 1.5 min; GI50 [16]: 170 nM; IC50 [17]: 2.4 nM; IC50 [18]: 3.88 nM; GI50 [19]: 580 nM; CLint scaled [20]: 165 mL/min/kg; half-life [21]: 7.2 min; GI50 [22]: 610 nM; CLint scaled [23]: 765 mL/min/kg; CLint scaled [24]: 171 mL/min/kg
0.384	–	–	Cc1cc2c(Nc3c[nH]nc3C(=O)Nc3ccc(CN4CCN(C)CC4)cc3)ncnc2s1	–	–
2.56 to 2.65	16.5	–	CN1CCN(Cc2ccc(NC(=O)c3n[nH]cc3Nc3ncnc4occc34)cc2)CC1	94.7	IC50 [17]: 5.67 nM; IC50 [18]: 5.09 nM
2.31	3.89	–	CC(C)c1cc2c(Nc3c[nH]nc3C(=O)Nc3ccc(CN4CCN(C)CC4)cc3)ncnc2s1	–	–
0.167	4.49	–	Cc1csc2ncnc(Nc3c[nH]nc3C(=O)Nc3ccc(CN4CCN(C)CC4)cc3)c12	–	–
0.47	9.32	23	CN1CCN(Cc2ccc(NC(=O)c3n[nH]cc3Nc3ncnc4ccsc34)cc2)CC1	–	IC50 [17]: 3.1 nM; IC50 [18]: 4.11 nM
0.32	3.03	–	CN1CCCN(Cc2ccc(NC(=O)c3n[nH]cc3Nc3ncnc4sccc34)cc2)CC1	–	–
3.17	8.27	–	CN1CCN(Cc2ccc(NC(=O)c3n[nH]cc3Nc3ncnc4ccccc34)cc2)CC1	–	–

The next lines start with the compound.

Structure (SMILES)	IC50 [1] [nM]	IC50 [2] [nM]	IC50 [7] [nM]	inhibition of growth at 1 µM [3] [%]	other results
COc1ccc2c(Nc3c[nH]nc3C(=O)Nc3ccc(CN4CCN(C)CC4)cc3)ccnc2c1	197	697	–	22.6	–
O=C(Nc1ccc(CN2CCOCC2)cc1)c1n[nH]cc1Nc1ccnc2ccccc12	–	–	–	42	Activity [4]: 57.7%; Activity [5]: 40.8%
O=C(Nc1ccc(CN2CCNCC2)cc1)c1n[nH]cc1Nc1ncnc2[nH]ccc12	1.03	4.49	53	–	logP [6]: 1.22
COc1ccc2c(Nc3c[nH]nc3C(=O)Nc3ccc(CN4CCOCC4)cc3)ccnc2c1	97.4	–	–	22.2	Activity [4]: 75%
COc1ccc2ncnc(Nc3c[nH]nc3C(=O)Nc3ccc(CN4CCOCC4)cc3)c2c1	3.78	29.8	–	53.1	–
CC(C)c1cc2c(Nc3c[nH]nc3C(=O)Nc3ccc(CN4CCOCC4)cc3)ncnc2s1	7.63	9.85	15	–	–
CN1CCN(Cc2ccc(NC(=O)c3n[nH]cc3Nc3ccnc4ccccc34)cc2)CC1	–	–	–	98.8	Activity [4]: 26.5%; Activity [5]: 27.7%
O=C(Nc1ccc(CN2CCOCC2)cc1)c1n[nH]cc1Nc1ccnc2ccc(Br)cc12	16.9	24.1	–	93.7	–
COc1ccc2nccc(Nc3c[nH]nc3C(=O)Nc3ccc(CN4CCN(C)CC4)cc3)c2c1	–	–	–	64.4	Activity [4]: 32.5%; Activity [5]: 10.4%
O=C(Nc1ccc(CN2CCOCC2)cc1)c1n[nH]cc1Nc1cc(C(F)(F)F)nc2ccccc12	–	–	–	4.7	Activity [4]: 99.7%; Activity [5]: 83.2%
CN1CCN(Cc2ccc(NC(=O)c3n[nH]cc3Nc3ccnc4ccc(Br)cc34)cc2)CC1	4.84	5.74	–	97.2	–
O=C(Nc1ccc(CN2CCOCC2)cc1)c1n[nH]cc1Nc1ncnc2[nH]ccc12	2.06	7.25	21	–	–
O=C(Nc1ccc(CN2CCOCC2)cc1)c1n[nH]cc1Nc1nc(Cl)nc2ccccc12	0.958	58.6	–	91.1	–
CN1CCN(Cc2ccc(NC(=O)c3n[nH]cc3Nc3nccc4ccccc34)cc2)CC1	–	–	–	–	Activity [4]: 60.5%; Activity [5]: 24.5%
O=C(Nc1ccc(CNC2CC2)cc1)c1n[nH]cc1Nc1ncnc2sccc12	1.05	2.05	–	–	–
Cc1sc2ncnc(Nc3c[nH]nc3C(=O)Nc3ccc(CN4CCOCC4)cc3)c2c1C	3.52	7.34	30	–	–
Cc1csc2ncnc(Nc3c[nH]nc3C(=O)Nc3ccc(CN4CCOCC4)cc3)c12	1.37	1.08	11	–	–
O=C(Nc1ccc(CN2CCOCC2)cc1)c1n[nH]cc1Nc1ncnc2ccccc12	0.588	5.3	23	–	–
CCN(CC)Cc1ccc(NC(=O)c2n[nH]cc2Nc2ncnc3sccc23)cc1	5.36	1.59	–	–	–
O=C(Nc1ccc(CN2CCOCC2)cc1)c1n[nH]cc1Nc1nccc2ccccc12	42.4	287	–	50.4	–
CCN(CC)Cc1ccc(NC(=O)c2n[nH]cc2Nc2ncnc3[nH]ccc23)cc1	0.13	13.6	–	–	–
CCc1cc2c(Nc3c[nH]nc3C(=O)Nc3ccc(CN4CCOCC4)cc3)ncnc2s1	1.56	3.3	34	–	–
O=C(Nc1c[nH]nc1C(=O)Nc1ccc(CN2CCOCC2)cc1)c1ccccc1	42.6	318	450	–	–
